From PubChem BioAssay AID504666 (Broad Institute, 2011)
Several values for one entry are separate records, joined by “and”; a condition that tells them apart may be missing. Equal values may be shown once. Results filed as inconclusive are left out. Activity calls are given as the source filed them.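 The calls were made as follows: active = compounds lowering the viability signal in every test, with half-maximal concentration at most ten times the top dose; inconclusive = mixed test calls, a flat partial drop, or a poor fit; inactive = all tests inactive.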

Experiments:
[1] = test system: HMLE_sh_eGFP viability, CellTiter-Glo luminescence, 72 h; test: viability loss in shGFP HMLE line – cell-based, CellTiter-Glo luminescence, 72 h, dry powder, set 6, counter-screen for breast cancer stem cell project, dose response (AID 504666)
In short: (§1)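 dosing = 100 nL pinned compound | system = HMLE_sh_eGFP cells | detection = CellTiter-Glo luminescence | times = ~70-74 h compound exposure, 37 °C | medium = serum-free culture medium for cell plating and exposure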

[2] = as above; conditions: HMLE_sh_eGFP viability, CellTiter-Glo luminescence, 72 h
In short: as §1

Compound	AC50 [1]	further results
CCc1ccc(/C=C/C(=O)NC2=NCCS2)cc1	28.3 µM	
COc1ccc(OCc2ccc(C(=O)Nc3nc(C)cs3)o2)c(F)c1	14.2 µM	
Cc1csc(NCc2ccc(COc3ccccc3)o2)n1	20.7 µM	
COc1ccc(Cl)c(OCc2ccc(C(=O)Nc3nc(C)cs3)o2)c1	0.166 µM	
COc1ccc2nc(NC(=O)c3ccc(COc4ccccc4)o3)sc2c1	2.54 µM	
CC(C)c1ccc(/C=C/C(=O)Nc2cncs2)cc1	9.59 µM	
CC(C)Cc1ccc(/C=C/C(=O)NC2=NCCS2)cc1	1.07 µM	
Cc1cc(Br)ccc1OCC(=O)N/N=C/c1ccc[nH]1	17.7 µM	
Cc1ccc(OCc2ccc(C(=O)Nc3nc(C)cs3)o2)cc1	6.79 µM	
Cc1csc(NC(=O)c2ccc(COCc3ccccc3)o2)n1	10.5 µM	
Cc1cc(C)c(OCC(=O)N/N=C/c2ccc[nH]2)c(C)c1		activity change, negative = toxicity ([2]; at 19.5 µM (top of the series)): -14% (inactive)
O=C(Nc1nc(C(F)(F)F)cs1)c1ccc(COc2ccccc2)o1	19.3 µM	
Cc1csc(NC(=O)c2coc(COc3ccccc3)c2)n1	2.78 µM	
CC(C)c1ccc(/C=C/C(=O)NC2=NCCS2)cc1	21.7 µM	
Cc1csc(NC(=O)c2ccc(COC(C)C)o2)n1		activity change, negative = toxicity ([2]; at 19.5 µM (top of the series)): 7.01% (inactive)
CC(C)c1ccc(/C=C/C(=O)Nc2nc(C(F)(F)F)cs2)cc1	8.98 µM	
Cc1csc(NC(=O)c2ccc(COc3cc(Cl)ccc3Cl)o2)n1	0.063 µM	
Cc1csc(NC(=O)c2ccc(COc3ccccc3)o2)n1	21.1 µM	
Cc1csc(NC(=O)c2ccc(COC3CCCCC3)o2)n1	18.5 µM	
Cc1coc(NC(=O)/C=C/c2ccc(C(C)C)cc2)n1		activity change, negative = toxicity ([2]; at 19.5 µM (top of the series)): -9.8% (inactive)
CC(C)NC(=O)c1ccc(COc2ccccc2)o1		activity change, negative = toxicity ([2]; at 19.5 µM (top of the series)): 0.674% (inactive)
CC(C)c1ccc(/C=C/C(=O)N(C)C2=NCCS2)cc1		activity change, negative = toxicity ([2]; at 19.5 µM (top of the series)): -2.24% (inactive)
Cc1coc(NC(=O)c2ccc(COc3ccccc3)o2)n1		activity change, negative = toxicity ([2]; at 19.5 µM (top of the series)): -6.36% (inactive)
C/C(=C\C(=O)NC1=NCCS1)c1ccc(CC(C)C)cc1	27.4 µM	

Compound	AC50 [1]	further results
COc1ccc(/C=C/C(=O)NC2=NCCS2)c(OC)c1		activity change, negative = toxicity ([2]; at 19.5 µM (top of the series)): -4.82% (inactive)
COc1ccc(OC)c2sc(NC(=O)c3ccc(COc4ccccc4)o3)nc12		activity change, negative = toxicity ([2]; at 30 µM (top of the series)): -8.62% (inactive)
Cc1csc(NC(=O)c2cocc2COc2ccccc2)n1		activity change, negative = toxicity ([2]; at 30 µM (top of the series)): 8.46% (inactive)
N#Cc1csc(NC(=O)c2ccc(COc3ccccc3)o2)n1	23.1 µM	
Cc1cccc(OCc2ccc(C(=O)Nc3nc(C)cs3)o2)c1	0.254 µM and 1.98 µM	
O=C(Nc1nc2c(Cl)cccc2s1)c1ccc(COc2ccccc2)o1	31.3 µM	
Cc1csc(NC(=O)c2ccc(CS(=O)(=O)c3ccccc3)o2)n1		activity change, negative = toxicity ([2]; at 19.5 µM (top of the series)): 1.03% (inactive)
C/C(=C\C(=O)NC1=NCCS1)c1ccc(C)cc1		activity change, negative = toxicity ([2]; at 19.5 µM (top of the series)): -6.97% (inactive)
CCOc1cccc(OCc2ccc(C(=O)Nc3nc(C)cs3)o2)c1	4.16 µM	
Cc1csc(NC(=O)c2ccc(COc3cccc(OC(F)(F)F)c3)o2)n1	0.667 µM	
Cc1csc(NC(=O)c2ccc(COc3cccc(F)c3)o2)n1	18.6 µM	
Cc1csc(NC(=O)c2ccc(COC(C)(C)C)o2)n1		activity change, negative = toxicity ([2]; at 19.5 µM (top of the series)): -6.71% (inactive)
Cc1csc(NC(=O)c2ccoc2COc2ccccc2)n1	20.5 µM	
Cc1csc(NC(=O)c2ccc(CNc3ccccc3)o2)n1	2.62 µM	
Cc1csc(NC(=O)c2ccc(COc3cccc(Oc4ccccc4)c3)o2)n1	0.738 µM	
Cc1ccc2cc(C(=O)NC3=NCCS3)n(C)c2c1		activity change, negative = toxicity ([2]; at 30 µM (top of the series)): -2.52% (inactive)
CCN(CC)C(=O)c1ccc(COc2ccccc2)o1		activity change, negative = toxicity ([2]; at 19.5 µM (top of the series)): -2.12% (inactive)
Cc1csc(NC(=O)c2ccc(COc3cccc(S(C)(=O)=O)c3)o2)n1		activity change, negative = toxicity ([2]; at 19.5 µM (top of the series)): -5.74% (inactive)
O=C(Nc1nncs1)c1ccc(COc2ccccc2)o1		activity change, negative = toxicity ([2]; at 19.5 µM (top of the series)): 8.89% (inactive)
Cc1csc(NC(=O)c2ccc(COc3cccc(Cl)c3)o2)n1	9.15 µM	
Cc1csc(NC(=O)c2ccc(CCc3ccccc3)o2)n1	5.68 µM	
Cc1csc(NC(=O)c2ccc(COc3ccccc3F)o2)n1	0.089 µM	
CC(C)c1ccc(C2CC2C(=O)NC2=NCCS2)cc1 (stereo not drawn)	23.9 µM	
COc1cccc(OCc2ccc(C(=O)Nc3nc(C)cs3)o2)c1	1.65 µM	
